The text below walks through data of ChEMBL document CHEMBL1136055, “3-Heteroaryl-2-pyridones: benzodiazepine site ligands with functional delectivity for alpha 2/alpha 3-subtypes of human GABA(A) receptor-ion channels” (J Med Chem, 2002).

pKi: −log10 of the molar value.

Series [1] can be described thus: Vdss at a dose of 1.5 mg/kg. Format: ADME, organism-based. More on the design: dose 1.5 mg/kg. The note with it: in vivo, read-out: Vdss.
Series [2] in a line: Log D was evaluated. Format: physicochemical. The note with it: octanol/water.
The nature of series [3]: Maximum concentration at a dose of 1.5 mg/kg. It is filed as ADME, organism-based. More on the design: dose 1.5 mg/kg. The conditions noted are these: in vivo.
Series [4] can be described thus: Half life at a dose of 1.5 mg/kg. Format: ADME, organism-based. More on the design: dose 1.5 mg/kg. The conditions noted are these: in vivo.
The nature of series [5]: Clp at a dose of 1.5 mg/kg. It is filed as ADME, organism-based. More on the design: dose 1.5 mg/kg. The conditions noted are these: in vivo.
In series [6] the target is GABA-A receptor; alpha-3/beta-3/gamma-2 (Homo sapiens) (UniProt P18507+P28472+P34903). Kind of series: Modulatory effect on coapplication with GABA at human Gamma-aminobutyric acid A receptor alpha-3-beta-3-gamma-2 in Xenopus oocytes. The conditions noted are these: Oocyte. Format: cell-based. A digest of the protocol:
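Two-electrode voltage clamp of Xenopus oocytes transiently expressing human α1, α2 or α3 β3γ2S receptors. Test compound is co-applied with GABA at its EC20 (GABA range 4-30 µM). Result is the % change in GABA current, mean (SEM), n = 3-7, at the stated test compound concentration (µM).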

Series [7] can be described thus: Maximum time at a dose of 1.5 mg/kg. It is filed as ADME, organism-based. More on the design: dose 1.5 mg/kg. The note with it: in vivo.
Series [8] can be described thus: Oral bioavailability at a dose of 1.5 mg/kg. Format: ADME, organism-based. The note with it: eutheria, in vivo.
For series [9], the target named is T1, GABA-A receptor; alpha-5/beta-3/gamma-2 (Homo sapiens, UniProt P18507+P28472+P31644).
T1 sequence (P18507 whole entry): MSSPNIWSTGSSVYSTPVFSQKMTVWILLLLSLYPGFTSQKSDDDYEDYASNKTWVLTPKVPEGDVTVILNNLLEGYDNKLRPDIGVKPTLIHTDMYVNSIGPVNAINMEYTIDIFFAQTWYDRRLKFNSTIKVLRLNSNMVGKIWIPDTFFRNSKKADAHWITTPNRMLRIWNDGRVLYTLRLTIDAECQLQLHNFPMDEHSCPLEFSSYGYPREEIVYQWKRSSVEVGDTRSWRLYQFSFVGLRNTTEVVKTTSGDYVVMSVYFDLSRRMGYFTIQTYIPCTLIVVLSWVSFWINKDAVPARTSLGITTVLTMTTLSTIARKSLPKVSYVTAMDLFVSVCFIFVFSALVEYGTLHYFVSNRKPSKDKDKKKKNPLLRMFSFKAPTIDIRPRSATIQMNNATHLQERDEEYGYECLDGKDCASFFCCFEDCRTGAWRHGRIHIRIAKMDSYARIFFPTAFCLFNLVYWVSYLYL
T1 sequence (P28472 whole entry): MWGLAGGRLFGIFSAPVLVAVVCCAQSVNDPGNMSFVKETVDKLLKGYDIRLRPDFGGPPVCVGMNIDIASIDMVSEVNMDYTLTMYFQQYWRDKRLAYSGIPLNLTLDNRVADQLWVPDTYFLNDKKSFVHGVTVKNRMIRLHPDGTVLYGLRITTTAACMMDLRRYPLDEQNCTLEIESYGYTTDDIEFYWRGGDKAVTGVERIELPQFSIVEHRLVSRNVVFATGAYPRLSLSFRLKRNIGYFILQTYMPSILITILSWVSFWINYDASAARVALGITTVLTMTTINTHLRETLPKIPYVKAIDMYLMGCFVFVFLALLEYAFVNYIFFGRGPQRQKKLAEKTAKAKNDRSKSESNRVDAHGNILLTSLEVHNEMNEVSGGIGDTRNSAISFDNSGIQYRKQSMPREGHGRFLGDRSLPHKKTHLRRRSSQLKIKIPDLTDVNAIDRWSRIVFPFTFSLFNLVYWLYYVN
T1 sequence (P31644 whole entry): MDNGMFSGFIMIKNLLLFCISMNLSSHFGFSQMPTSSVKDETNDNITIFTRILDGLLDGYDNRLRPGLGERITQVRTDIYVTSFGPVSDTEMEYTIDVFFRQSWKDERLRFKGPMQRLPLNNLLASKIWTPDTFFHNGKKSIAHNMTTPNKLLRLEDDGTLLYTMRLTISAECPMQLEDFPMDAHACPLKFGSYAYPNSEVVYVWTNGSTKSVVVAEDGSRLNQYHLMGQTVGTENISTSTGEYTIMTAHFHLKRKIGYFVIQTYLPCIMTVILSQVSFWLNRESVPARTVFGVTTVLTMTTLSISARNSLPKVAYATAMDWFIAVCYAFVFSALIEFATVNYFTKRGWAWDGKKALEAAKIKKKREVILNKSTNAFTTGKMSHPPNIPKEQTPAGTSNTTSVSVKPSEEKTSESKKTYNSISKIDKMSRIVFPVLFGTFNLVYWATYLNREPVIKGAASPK
Kind of series: Inhibition of [3H]Ro-151788 binding to human GABA A receptor (alpha-5-beta-3-gamma-2) stably expressed in L(tk-) cells. It is filed as cell-based. In short, it runs like this: (§1)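 Competition binding against [3H]Ro15-1788 on cloned human α1/α2/α3/α5 β3γ2S receptors stably expressed in L(tk-) cells. Six to eight test concentrations spaced in half-log steps. Ki given as mean (SEM), n = 3-5, reported to two significant figures.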

The target in series [10] is T1, GABA-A receptor; alpha-5/beta-3/gamma-2. Put plainly: Displacement of [3H]Ro-151788 from human GABA-A receptor alpha-5-beta-3-gamma-2 subunits expressed in L(tk-) cells. It is filed as cell-based. A digest of the protocol:
as §1

Series [11] in a line: Maximum time at a dose of 2.0 mg/kg. Format: ADME, organism-based. More on the design: dose 2 mg/kg. The note with it: in vivo.
Series [12] can be described thus: half life at a dose of 2.0 mg/kg. Format: ADME, organism-based. More on the design: dose 2 mg/kg. The conditions noted are these: in vivo.
Series [13] in a line: Vdss at a dose of 2.0 mg/kg. It is filed as ADME, organism-based. More on the design: dose 2 mg/kg. The conditions noted are these: in vivo, read-out: Vdss.
A short description of series [14]: Clp at a dose of 2.0 mg/kg. It is filed as ADME, organism-based. More on the design: dose 2 mg/kg. The conditions noted are these: in vivo.
Series [15] in a line: Partition coefficient (logD). The conditions noted are these: octanol/water. Format: physicochemical.
Series [16] can be described thus: Maximum concentration at a dose of 2.0 mg/kg. It is filed as ADME, organism-based. More on the design: dose 2 mg/kg. The note with it: in vivo.
The nature of series [17]: Oral bioavailability at a dose of 2.0 mg/kg. Format: ADME, organism-based. The note with it: eutheria, in vivo.

A word on the logD: it is the decadic logarithm of the distribution of all forms, ionised or not, between an organic phase and buffer at a given pH. A higher logD goes with a more lipophilic compound. As usually defined, the Cmax is the maximum level reached in the sampled fluid or tissue. As usually defined, the half-life is the time needed for the level to fall by half in the phase considered. High values mean slow loss, low ones fast loss. As a reminder, the Tmax is the time at which the peak concentration occurs. In general, bioavailability refers to dose-corrected exposure relative to a reference, in per cent. The pKi is the negative decadic logarithm of the Ki, by convention in mol/L. A lower pKi goes with a large Ki. Consider `COc1ccc(-c2cc(-c3nc(C)cs3)c(=O)n(C)c2-c2ccnnc2)cc1`, for which the Vd in series [1] was found to be 2.5 L/kg. Besides, the logD in series [2] turned out to be 2.7. For the same compound, the highest level in series [3] (Cmax) was 170 ng/mL. The half-life in series [4] was 66 min. The same compound came in with a Clp in series [5] of 35 mL/min/kg. Further, the percent modulation of GABA EC20 response in series [6] came out at 34%. Besides, the Tmax in series [7] was found to be 30 min. This compound also displayed a bioavailability in series [8] of 65%. The same compound had a pKi in series [9] of 6.48.
The compound `COc1ccc(-c2cc(-c3nc(C)cs3)c(=O)n(C)c2-c2ccncc2)cc1` showed a pKi in [10] of 6.49. In [11], the Tmax stood at 18 min. The compound also gave a half-life in series [12] of 102 min. Further, in series [13], the Vd was 3.3 L/kg. In series [6], this compound showed a percent modulation of GABA EC20 response of 43%. The Clp in series [14] was determined as 44 mL/min/kg. This compound also displayed a logD in [15] of 3.6. Besides, the peak level in series [16] (Cmax) was 83 ng/mL. Also, in [17], the bioavailability amounted to 25%.
